Columns and labels:
[1] = target: T1, mouse TRPC4 (Mus musculus, UniProt Q9QUQ5); experiment: Selectivity assay in HEK293 cells co-expressing TRPC4 and μ-opioid receptor; type: cell-based; conditions: induced by DAMGO 1 μM
T1 sequence (Q9QUQ5 1-974): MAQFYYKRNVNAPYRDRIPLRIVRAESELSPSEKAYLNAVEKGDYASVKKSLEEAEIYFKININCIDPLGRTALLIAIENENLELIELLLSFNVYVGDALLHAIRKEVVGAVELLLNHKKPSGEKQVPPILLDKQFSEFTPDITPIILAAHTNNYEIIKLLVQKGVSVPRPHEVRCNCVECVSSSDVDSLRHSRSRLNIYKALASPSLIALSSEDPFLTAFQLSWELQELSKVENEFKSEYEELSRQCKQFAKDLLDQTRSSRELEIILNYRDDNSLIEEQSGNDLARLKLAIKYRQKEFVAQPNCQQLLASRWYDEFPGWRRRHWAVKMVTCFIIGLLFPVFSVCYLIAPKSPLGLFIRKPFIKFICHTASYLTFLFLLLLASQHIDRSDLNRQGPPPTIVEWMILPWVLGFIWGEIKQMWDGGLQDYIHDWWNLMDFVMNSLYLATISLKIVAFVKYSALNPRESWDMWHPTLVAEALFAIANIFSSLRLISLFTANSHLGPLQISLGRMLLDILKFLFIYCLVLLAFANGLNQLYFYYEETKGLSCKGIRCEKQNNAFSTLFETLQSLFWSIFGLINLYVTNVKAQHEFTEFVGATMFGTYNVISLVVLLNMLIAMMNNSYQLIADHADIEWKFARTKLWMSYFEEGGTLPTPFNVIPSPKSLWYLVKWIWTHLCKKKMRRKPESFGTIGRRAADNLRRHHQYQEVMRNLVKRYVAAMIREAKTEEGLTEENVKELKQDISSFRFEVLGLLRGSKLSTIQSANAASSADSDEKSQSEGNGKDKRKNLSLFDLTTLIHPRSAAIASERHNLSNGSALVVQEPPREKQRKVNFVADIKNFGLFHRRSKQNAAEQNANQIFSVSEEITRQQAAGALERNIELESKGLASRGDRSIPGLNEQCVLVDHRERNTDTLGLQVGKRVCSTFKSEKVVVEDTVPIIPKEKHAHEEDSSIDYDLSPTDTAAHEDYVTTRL

[2] = system: MKN-45 cells; experiment: Boyden chamber / Transwell cell migration assay; type: cell-based, human; conditions: 24 h
Summary of the method: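 MKN-45 cells in serum-free medium were seeded with test compound on uncoated Transwell membranes (8 μm pores), with complete medium containing 10% FBS in the lower chamber, and left to migrate for 24 h. Cells on the upper surface were removed. Cells on the underside were fixed, stained with crystal violet and counted in six random fields. A positive-control compound was run alongside.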

[3] = system: MKN-45 cells; experiment: MTT cell viability assay, MKN-45; type: cell-based, human; conditions: Homo sapiens, MKN-45, 72 h, read-out: IC50 cell proliferation, MKN-45
Summary of the method: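 Cells were seeded at 2000 per well, incubated overnight and exposed to test compound for 72 h. MTT was added for 4 h, formazan was dissolved in DMSO and absorbance was read at 570 nm. Viability was normalized to untreated wells, giving mean ± SEM of three trials. IC50 was calculated from relative survival.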

[4] = target: T2, TRPC6 (Mus musculus, UniProt Q61143); experiment: Whole-cell voltage clamp of TRPC6 currents evoked by GSK1702934A; type: cell-based
T2 sequence (Q61143 1-930): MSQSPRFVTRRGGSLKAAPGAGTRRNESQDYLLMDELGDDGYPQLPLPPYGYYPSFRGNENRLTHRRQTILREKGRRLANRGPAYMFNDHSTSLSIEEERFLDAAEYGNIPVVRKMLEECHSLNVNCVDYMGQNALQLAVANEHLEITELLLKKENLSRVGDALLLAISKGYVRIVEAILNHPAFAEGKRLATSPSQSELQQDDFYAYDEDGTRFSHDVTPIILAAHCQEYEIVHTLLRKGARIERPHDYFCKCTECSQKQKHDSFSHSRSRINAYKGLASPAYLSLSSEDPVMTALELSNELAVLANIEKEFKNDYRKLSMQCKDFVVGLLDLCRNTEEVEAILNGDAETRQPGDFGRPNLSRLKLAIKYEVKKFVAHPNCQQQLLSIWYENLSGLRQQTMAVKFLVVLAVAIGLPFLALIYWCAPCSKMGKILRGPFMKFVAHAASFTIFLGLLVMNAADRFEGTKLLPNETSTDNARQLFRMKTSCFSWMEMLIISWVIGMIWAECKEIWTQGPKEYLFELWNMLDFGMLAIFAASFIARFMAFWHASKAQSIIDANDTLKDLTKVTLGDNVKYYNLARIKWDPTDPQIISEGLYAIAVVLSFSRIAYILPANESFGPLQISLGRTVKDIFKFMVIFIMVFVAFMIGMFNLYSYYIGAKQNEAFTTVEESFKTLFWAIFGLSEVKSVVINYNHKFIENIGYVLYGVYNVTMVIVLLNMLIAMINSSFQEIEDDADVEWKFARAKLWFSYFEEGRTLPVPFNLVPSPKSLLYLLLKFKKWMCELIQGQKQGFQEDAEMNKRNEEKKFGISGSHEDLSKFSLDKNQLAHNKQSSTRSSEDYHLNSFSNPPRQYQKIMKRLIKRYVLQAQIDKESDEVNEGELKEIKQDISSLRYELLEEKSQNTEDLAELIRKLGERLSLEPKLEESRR
Summary of the method: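 TRPC6-expressing HEK293 cells were recorded with voltage ramps to obtain current–voltage relationships. Current was activated by GSK1702934A (1 μM) and test compound was applied at varying concentrations. IC50 was derived from a Hill-equation fit of the concentration-response curve.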

[5] = system: MKN-45 cells; experiment: Wound-healing migration assay; type: cell-based, human; conditions: 5 μM, 24 h
Summary of the method: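 MKN-45 cells were seeded and cultured overnight, then scratched with a pipette tip and treated with test compound. The wound was imaged at 0 and 24 h. The width of the cell-free zone was measured at six positions, and relative migration distance was calculated. A positive-control compound was run alongside.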

Effect on TRPC4 [1]: only partially inhibited | IC50 [3]: 8 ± 0.51 µM | IC50 [4]: 4.19 ± 0.04 µM | Effect on TRPC6 currents ([4]; evoked by GSK1702934A 1 μM, whole-cell voltage clamp): immediately suppressed
SMILES: COc1cccc2sc(N(CCN(C)C)C(=O)c3ccc4c(c3)CCCC4)nc12 [Compound 1s, N-(2-(dimethylamino)ethyl)-N-(4-methoxybenzo[d]thiazol-2-yl)-5,6,7,8-tetrahydronaphthalene-2-carboxamide]
MKN-45 cell invasion (movement through the pores toward chemoattractant) [2]: inhibited | MKN-45 cell migration (wound healing) [5]: inhibited the MKN-45 cell migration

From PMC8028158 (ACS Omega, 2021)
